High-throughput results as filed in PubChem.
Rad51 HR inh: Rad51 (human) homologous recombination inhibition; Q06609; hRad51 DNA strand exchange, fluorescence dequenching; inhibition, % at 10 µM; 200,000 tested, 0.085% active; AID 1385;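 active = inhibition above 40% at the single screening dose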
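Test system: preformed human Rad51 ssDNA filaments. Compound dosing: single dose, 10 µM final compound. Incubation: filaments 15 min 37 °C, then compound 30 min. Technique: FRET fluorescence dequenching, excitation 485 nm, emission 520 nm. Read-out basis: percent inhibition from fluorescence, normalised to plate control and blank means. Benchmarks: plate controls and plate blanks.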
PKD1 inh: inhibitors of human PKD1 kinase | Q15139 | PKD1 kinase fluorescence polarization assay | inhibition, % (concentration not given with the values) | 200,000 tested, 0.056% active | AID 797
Wee1 degr inh: blocks degradation of human Wee1 kinase. AID 1321. HeLa Luc-Wee1K328M stability, luciferase luminescence; 100% = proteasome inhibitor MG132 effect. 220,000 tested, 1.2% active. P30291. reporter increase, % at 5 µM;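 active = activation above the mean of all tested compounds plus 3 SD, set per screening run, cut at about 8.8% in these data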;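 note: cells exposed to compound for 20 h before luminescence read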
Target sequence (P30291 whole entry K328M): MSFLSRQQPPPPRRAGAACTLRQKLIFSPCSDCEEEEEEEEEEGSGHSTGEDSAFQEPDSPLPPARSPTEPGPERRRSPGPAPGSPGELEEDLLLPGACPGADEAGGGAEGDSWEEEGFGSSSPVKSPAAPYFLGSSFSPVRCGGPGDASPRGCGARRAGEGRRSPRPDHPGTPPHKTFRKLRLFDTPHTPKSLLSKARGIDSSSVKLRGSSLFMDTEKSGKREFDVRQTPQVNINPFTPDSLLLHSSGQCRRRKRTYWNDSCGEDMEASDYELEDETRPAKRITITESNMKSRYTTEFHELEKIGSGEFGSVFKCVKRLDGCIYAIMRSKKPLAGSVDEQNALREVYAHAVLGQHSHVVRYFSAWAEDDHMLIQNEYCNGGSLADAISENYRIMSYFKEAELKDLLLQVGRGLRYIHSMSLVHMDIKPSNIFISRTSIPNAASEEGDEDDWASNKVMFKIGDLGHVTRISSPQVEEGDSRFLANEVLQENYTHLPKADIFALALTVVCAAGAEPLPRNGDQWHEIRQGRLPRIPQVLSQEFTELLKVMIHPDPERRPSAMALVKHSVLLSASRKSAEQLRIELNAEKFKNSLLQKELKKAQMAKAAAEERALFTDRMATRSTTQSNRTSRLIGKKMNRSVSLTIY
CHOP inh: inhibitors of CHOP induction in ER stress response | CHO-K1 CHOP-promoter luciferase, tunicamycin-induced, 15-18 h | inhibition, % at 10 µM | AID 2732 | 220,000 tested, 3.8% active;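 active = compounds that reduced the stress-induced luciferase reporter signal by more than about 70% of percent inhibition, limit read from the data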
Arbovirus anti: antivirals against arbovirus infection | AID 1251 | inhibition, % at 10 µM | arbovirus infection cell-based antiviral screen | 200,000 tested, 0.37% active; in the data active = inhibition above about 30%
L major viab: Leishmania major promastigote growth inhibition; Leishmania major promastigotes, resazurin fluorescence viability; inhibition, % at 10 µM; 200,000 tested, 9% active; AID 1063;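 note: promastigotes grown with compound for 44 hours at 28 °C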
A number is an active result; – = inactive; · = not tested or not shown. Rows were chosen to be rich in hits. Some 12% of all compounds tested hit in one or more screens of this group. Cut-off read from the data, not from the text of the source, unless noted: active = inhibition above about 50%; inactive = the rest.

SMILES	Rad51 HR inh	PKD1 inh	Wee1 degr inh	CHOP inh	Arbovirus anti	L major viab
CC1=C(CC(=O)c2ccc(Cl)cc2)C(=O)c2ccccc2C1=O	–	–	–	72	–	–
COc1cc(/C=N/NC(=O)COc2ccccc2[N+](=O)[O-])ccc1OC(=O)c1ccco1	–	–	–	–	–	57
O=[N+]([O-])c1cccc(N/N=C/c2cc([N+](=O)[O-])ccc2O)c1	–	–	–	95	–	–
COc1ccc(-c2csc(N(CCc3ccccc3)C(=O)COc3ccccc3)n2)cc1	·	–	–	–	–	–
NS(=O)(=O)c1ccc(Nc2nc3ccccc3nc2NS(=O)(=O)c2cccc([N+](=O)[O-])c2)cc1	·	–	–	–	–	–
Cc1ccc(SCC(=O)N2c3ccccc3Sc3ccccc32)cc1	–	–	–	–	–	–
CCCCOC(=O)Nc1ccc(N2CCOCC2)cc1	–	–	–	–	–	–
CC(O)CNc1ccc([N+](=O)[O-])cc1S(=O)(=O)N1CCOCC1 (stereo unspecified)	–	–	–	–	–	–
Cc1ccc(C(C(=O)NC2CCCCC2)N(C(=O)CCCC(=O)Nc2ccccn2)c2ccc3c(c2)OCCO3)cc1 (stereo unspecified)	·	–	–	–	–	68
O=C(Nc1cccn(Cc2ccc(F)cc2)c1=O)NC1CCCCC1	–	–	–	–	–	83
COC(=O)c1c(NC(=O)c2ccco2)sc2c1CCC2	–	–	–	76	–	–
Nc1nnn(CC(=O)N/N=C/c2cccc(Cl)c2)n1	·	·	–	–	·	·
CCC1=C[C@H]2CN(C1)Cc1c([nH]c3ccccc13)[C@@](C(=O)OC)(c1cc3c(cc1OC)N(C)[C@H]1[C@@](O)(C(=O)OC)[C@H](OC(C)=O)[C@]4(CC)C=CCN5CC[C@]31[C@@H]54)C2	–	·	·	·	·	·
Cc1cc(C(=O)Nc2cccc(C(=O)O)c2)c(C)o1	–	–	–	–	–	–
COc1cccc(Nc2nc3ccccc3n3nnnc23)c1	–	–	–	88	–	–
COc1ccc(CN2CCNC(=O)C2CC(=O)NCCC2=CCCCC2)cc1OC (stereo unspecified)	–	–	–	–	–	–
O=c1c2c(-c3cccs3)csc2ncn1-c1ccc(Br)cc1	–	–	9.1	–	–	–
O=C(O)CNc1nc(-c2ccccc2)nc2ccccc12	–	–	–	–	–	–
Cc1cc(C)c(C#N)c(SCC(=O)OC2CCCCC2)n1	–	–	–	77	–	–
Cc1ccccc1OCC(=O)Nc1ccc2c(c1)OCO2	·	–	–	–	–	–
COc1ccc(N2CCN(C(CNC(=O)C(=O)NCc3ccncc3)c3ccco3)CC2)cc1 (stereo unspecified)	–	–	–	–	–	–
CCC1CCCCN1Cc1ccc(CNS(=O)(=O)c2ccc3c(c2)oc(=O)n3C)o1 (stereo unspecified)	–	–	–	–	–	98
O=S(=O)(Nc1cccc(-c2nnco2)c1)c1ccc(Cl)cc1	–	·	–	–	·	·
COC(=O)c1c(C)n(-c2ccc(C)cc2)c2ccc(O)cc12	·	–	–	–	–	–
O=C(CN1CCN(S(=O)(=O)c2ccccc2)CC1)Nc1ccc([N+](=O)[O-])cc1	–	–	–	–	–	–
SMILES	Rad51 HR inh	PKD1 inh	Wee1 degr inh	CHOP inh	Arbovirus anti	L major viab
Cc1ccc(NC2=C/C(=N/S(=O)(=O)c3cccs3)c3ccccc3C2=O)cc1C	·	–	–	–	–	82.1
Cc1onc(-c2c(F)cccc2Cl)c1C(=O)N=C(N)N1CCCC1	–	·	–	–	·	·
CCOC(=O)c1cc(CC)sc1NC(=O)C1CC(=O)NN1Cc1ccccc1 (stereo unspecified)	–	–	–	–	–	–
CCn1c(=O)ccc2cc([N+](=O)[O-])ccc21	–	–	–	–	–	–
O=C(NCC1CCCO1)C(c1cccs1)N(C(=O)c1ccc(-c2ccccc2)[nH]1)C1CCCC1 (stereo unspecified)	·	–	–	–	–	92.2
c1ccc(Nc2nc3ccccc3n3nnnc23)cc1	–	–	–	–	–	–
O=[N+]([O-])c1ccc(Cl)c(S(=O)(=O)/N=C(/c2ccccc2)N2CCOCC2)c1	·	–	–	–	–	–
Cc1cccc2cc(CN(CC3CCCO3)C(=S)Nc3ccccc3)c(=O)[nH]c12 (stereo unspecified)	·	–	–	–	–	71.1
CS(=O)(=O)N(CC(=O)Nc1ccccc1Sc1ccccc1)c1cccc(Br)c1	–	–	–	77.1	–	–
Nc1c(-c2ccccc2)c(CSc2nc3ccccc3[nH]2)nn1-c1ccc(Cl)cc1	–	–	–	–	–	97
Cc1ccc(NP(=O)(c2ccc(N(C)C)cc2NC(=O)c2cccs2)N2CCOCC2)cc1Cl (stereo unspecified)	–	–	–	–	–	58
O=C(O)c1ccc(N=NN2CCCC2)cc1	–	–	–	–	–	–
CC(C)S(=O)(=O)N1CCCC(C(=O)c2cccc(Cl)c2)C1 (stereo unspecified)	·	–	–	–	–	–
CC(=O)Oc1ccc(-c2cccc(C(=O)N(C)c3ccc(O)cc3)c2)cc1	–	–	–	–	–	–
O=c1[nH]c(CN2CCc3ccccc32)nc2scc(-c3cccs3)c12	–	–	–	88	–	–
c1ccc(C2=Nc3ccccc3OC2)cc1	–	–	–	–	–	68.8
Cc1cc(Nc2ccc([N+](=O)[O-])cc2)nc2ccccc12	–	–	–	–	–	–
Cc1ccc(C(=O)CSc2nsc(C)c2C#N)cc1	–	–	–	–	–	–
COc1ccc(/C=C(\C#N)C(=O)C(C)(C)n2cncn2)cc1	–	–	–	–	–	–
CCOc1cc(/C=C2\C(=O)N(Cc3ccc(C)cc3)C(C)=C2C(=O)OC)ccc1O	·	–	–	–	–	–
CC(C)[C@H](NC(=O)[C@H](CCCN=C(N)N)NC(=O)NC(Cc1ccccc1)C(=O)O)C(=O)NC(C=O)CCCN=C(N)N (stereo partly specified)	–	–	–	–	–	82
CCC(C)c1ccc(NC(=S)NN2CCOCC2)cc1 (stereo unspecified)	–	–	–	–	–	–
Cc1ccc(-n2c(C)cc(C=C3C(=O)CC(C)(C)CC3=O)c2C)cc1	–	–	–	–	–	98
O=C(O)c1cccc(N/N=C/C2=C(Cl)c3cc(Cl)ccc3SC2)c1	–	–	–	–	46	–
CC(=O)c1nnn(-c2nc(N)nc(N(c3ccccc3)c3ccccc3)n2)c1C	–	–	–	–	–	92
SMILES	Rad51 HR inh	PKD1 inh	Wee1 degr inh	CHOP inh	Arbovirus anti	L major viab
COc1ccc(CN(Cc2cc3cccc(C)c3[nH]c2=O)C(=O)N(C)C)cc1	–	–	–	–	–	–
CCC(c1nnnn1CCc1ccccc1)N(Cc1ccco1)Cc1cc2cc(C)cc(C)c2[nH]c1=O (stereo unspecified)	–	–	–	·	–	89.7
Cn1cc(CN(CCCN2CCOCC2)C(=S)Nc2cccc(Cl)c2)c2ccccc21	–	–	–	–	–	79.7
N#CC1=C(N)Nc2ncnn2C1c1ccccc1 (stereo unspecified)	–	–	–	–	–	57
COC(=O)CCCC1=CC2=C(c3ccccc3)C(=O)C(C)(OC(=O)C3CCCC3)C(=O)C2=CN1CCc1c[nH]c2ccccc12 (stereo unspecified)	–	·	·	–	·	·
CCOC(=O)c1c(-c2ccc(C)c(C)c2)csc1NC(=O)C1CC=CCC1C(=O)O (stereo unspecified)	·	–	–	–	41	–
